{
  "source": "paper PMC3186881",
  "about": "(Chemico-biological interactions, 2011)",
  "key": {"Jurkat cells [1]": {"system": "Jurkat cells", "assay": "Cell viability by trypan blue exclusion", "format": "cell-based", "conditions": "for cell viability (trypan blue exclusion): 100 nM"}, "Jurkat cells [2]": {"system": "Jurkat cells", "assay": "DNA fragmentation", "format": "cell-based", "conditions": "24 h"}, "Jurkat cells [3]": {"system": "Jurkat cells", "assay": "Intracellular superoxide levels", "format": "cell-based", "conditions": "100 nM; for increase of intracellular superoxide compared to diluent: 16 h; for ROS levels (superoxide and hydrogen peroxide): time course", "method_in_brief": "(§1)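 Jurkat cells treated at 100 nM over a time course up to 16 h. Stained 30 min in the dark with dihydroethidine (superoxide, FL-3) or CM-H2DCF-DA (hydrogen peroxide, FL-1); flow cytometry, mean fluorescence reported. Compared with DMSO-treated cells by ANOVA and Bonferroni post-test.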"}, "Jurkat cells [4]": {"system": "Jurkat cells", "assay": "Intracellular hydrogen peroxide levels", "format": "cell-based", "conditions": "100 nM, time course", "method_in_brief": "as §1"}, "[5]": {"target": "chymotrypsin-like (CT-L) activity of the proteasome (Homo sapiens, UniProt P28074)", "assay": "Chymotrypsin-like proteasome activity in treated Jurkat cells", "format": "cell-based", "conditions": "for CT-L activity over time (recovery or sustained inhibition): 1 h to 16 h"}, "Jurkat cells [6]": {"system": "Jurkat cells", "assay": "Cell size by forward scatter versus side scatter", "format": "cell-based", "conditions": "100 nM, 24 h", "method_in_brief": "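Jurkat cells treated 24 h, then analysed by flow cytometry. Cell size judged on forward- versus side-scatter plots, with a gate set on the DMSO control population to detect size shifts after treatment.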"}, "[7]": {"system": "β5 protein (chymotryptic-like subunit of the proteasome)", "assay": "β5 subunit protein level by western blot", "format": "cell-based", "conditions": "Jurkat cells, 100 nM, 1, 6 and 12 h"}, "[8]": {"target": "trypsin-like (T-L) activity of the proteasome (Homo sapiens, UniProt Q99436)", "assay": "Trypsin-like proteasome activity in treated Jurkat cells", "format": "cell-based", "method_in_brief": "(§2)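 Jurkat cells dosed 1 h or 12 h at equipotent concentrations chosen from 24 h DNA-fragmentation dose-response. Caspase-like activity read as z-LLE-amc hydrolysis; trypsin-like as […] hydrolysis. Fluorescence at ex 380/em 460 nm (RFU), normalized to DMSO-treated cells as 100%. Mean ± SD of three independent experiments; two-way ANOVA with Bonferroni post-test.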"}, "[9]": {"target": "caspase-like (C-L) activity of the proteasome (Homo sapiens, UniProt P28072)", "assay": "Caspase-like proteasome activity in treated Jurkat cells", "format": "cell-based", "conditions": "for inhibition of C-L activity: Jurkat cells, equipotent concentrations (4.5 μM NPI-2078, 1 μM NPI-2104, 25 nM marizomib)", "method_in_brief": "as §2"}, "caspase-8": {"system": "caspase-8", "assay": "Caspase-8 activation by western blot", "format": "cell-based", "conditions": "Jurkat cells, 6 h", "method_in_brief": "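Jurkat cells treated 6 h at 100 nM. Lysates from 5x10^6 cells; 50 μg protein run on SDS-PAGE, transferred to nitrocellulose, probed with caspase-8 antibody (1:500) detecting pro- and cleaved forms, then secondary (1:5000). Antibodies in 5% milk/TBS, 0.005% Tween; ECL detection. Densitometry given as cleaved:pro-caspase-8 ratio.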"}, "PARP": {"system": "PARP", "assay": "PARP cleavage by western blot", "format": "cell-based", "conditions": "Jurkat cells, 100 nM, 16 h", "method_in_brief": "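Jurkat cells exposed to 100 nM for 16 h. Lysates from 5x10^6 cells; 50 μg protein by SDS-PAGE, nitrocellulose transfer, PARP antibody 1:2000, secondary 1:5000, diluted in 5% milk/TBS with 0.005% Tween; ECL detection. Cleaved PARP band quantified by densitometry, normalized to actin.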"}, "Jurkat cells [10]": {"system": "Jurkat cells", "assay": "Nuclear morphology by Hoechst staining", "format": "cell-based", "conditions": "100 nM, 24 h", "method_in_brief": "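Jurkat cells exposed 24 h at 100 nM; 10,000 cells stained with 5 μM Hoechst 33342 for 20 min, cytocentrifuged onto slides and examined by fluorescence microscopy for nuclear shrinkage and fragmentation.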"}, "proteasomal activities": {"system": "proteasomal activities", "conditions": "leukemia cells; cited from earlier work"}, "[11]": {"conditions": "equipotent concentrations (4.5 μM NPI-2078, 1 μM NPI-2104, 25 nM marizomib), 12 h"}, "[12]": {"conditions": "equipotent concentrations (4.5 μM NPI-2078, 1 μM NPI-2104, 25 nM marizomib), 1 h"}, "[13]": {"conditions": "equipotent concentrations (4.5 μM NPI-2078, 1 μM NPI-2104, 25 nM marizomib)"}},
  "note": "Peptide text beside a SMILES is read from it. * marks the point of attachment. Cbz = O=C(OCc1ccccc1)*; CH2F = FC*",
  "data": [
    {"smiles": "CC(=O)N[C@@H](CS)C(=O)O", "note": "[NAC, N-acetyl cysteine, reference compound]", "values": [
      {"measurement": "toxicity as single agent", "setting": "Jurkat cells [1]; 24 mM", "result": "did not have toxic effects"},
      {"measurement": "effect of antioxidant pretreatment on viability loss by LG analogs", "setting": "Jurkat cells [1]; 24 mM NAC before 100 nM analogs, 24 h", "result": "offered protection"},
      {"measurement": "effect of antioxidant pretreatment on DNA fragmentation induced by LG analogs", "setting": "Jurkat cells [2]; 24 mM NAC before 100 nM analogs", "result": "attenuated"}
    ]},
    {"smiles": "CC12OC(=O)C1(C(O)C1C=CCCC1)NC(=O)C2CCBr", "note": "(stereo not drawn) [NPI-2053]", "values": [
      {"measurement": "increase of intracellular superoxide compared to diluent", "setting": "Jurkat cells [3]", "result": "over 7 fold"},
      {"measurement": "hydrogen peroxide levels compared to diluent", "setting": "Jurkat cells [4]", "result": "steadily increased"}
    ]},
    {"smiles": "CC12OC(=O)C1(C(O)C1CCCCC1)NC(=O)C2CCCl", "note": "(stereo not drawn) [NPI-2056]", "values": [
      {"measurement": "increase of intracellular superoxide compared to diluent", "setting": "Jurkat cells [3]", "result": "over 7 fold"},
      {"measurement": "cell viability (trypan blue exclusion)", "setting": "Jurkat cells [1]; 24 h", "result": "more viable cells"},
      {"measurement": "hydrogen peroxide levels compared to diluent", "setting": "Jurkat cells [4]", "result": "steadily increased"},
      {"measurement": "DNA fragmentation", "setting": "Jurkat cells [2]; 100 nM", "result": "less DNA fragmentation"},
      {"measurement": "CT-L activity over time (recovery or sustained inhibition)", "setting": "[5]; 100 nM", "result": "partial recovery"}
    ]},
    {"smiles": "CC12OC(=O)C1(C(O)C1C=CCCC1)NC(=O)C2CCI", "note": "(stereo not drawn) [NPI-2070]", "values": [
      {"measurement": "increase of intracellular superoxide compared to diluent", "setting": "Jurkat cells [3]", "result": "over 7 fold"},
      {"measurement": "hydrogen peroxide levels compared to diluent", "setting": "Jurkat cells [4]", "result": "steadily increased"}
    ]},
    {"smiles": "CC12OC(=O)C1(C(O)C1C=CCCC1)NC(=O)C2CCN=[N+]=[N-]", "note": "(stereo not drawn) [NPI-2078]", "values": [
      {"measurement": "change in cell size compared to control population", "setting": "Jurkat cells [6]", "result": "did not show a large change in cell size"},
      {"measurement": "level of β5 protein", "setting": "[7]", "result": "Neither inhibitor decreased levels of β5 protein"},
      {"measurement": "ROS levels (superoxide and hydrogen peroxide)", "setting": "Jurkat cells [3]", "result": "weak"},
      {"measurement": "cell viability (trypan blue exclusion)", "setting": "Jurkat cells [1]; 24 h", "result": "did not affect viability"},
      {"measurement": "inhibition of T-L activity", "setting": "[8]; [11]", "result": "~5", "unit": "%"},
      {"measurement": "CT-L activity, % of control", "setting": "[5]; [12]", "result": 10, "unit": "%"},
      {"measurement": "inhibition of CT-L activity", "setting": "[5]; [11]", "result": 70, "unit": "%"},
      {"measurement": "inhibition of C-L activity", "setting": "[9]; 1 h", "result": "≥ 95", "unit": "%"},
      {"measurement": "inhibition of C-L activity", "setting": "[9]; 12 h", "result": "> 65", "unit": "%"},
      {"measurement": "caspase-8 activation (cleavage of pro-caspase-8)", "setting": "caspase-8; [13]", "result": "caspase-8 activation occurred"}
    ]},
    {"smiles": "CC12OC(=O)C1(C(O)C1C=CCCC1)NC(=O)C2CCSC#N", "note": "(stereo not drawn) [NPI-2104]", "values": [
      {"measurement": "ROS levels (superoxide and hydrogen peroxide)", "setting": "Jurkat cells [3]", "result": "weak"},
      {"measurement": "cell viability (trypan blue exclusion)", "setting": "Jurkat cells [1]; 24 h", "result": "did not affect viability"},
      {"measurement": "inhibition of T-L activity", "setting": "[8]; equipotent concentrations (1 μM NPI-2104, 25 nM marizomib), 1 h", "result": 11, "unit": "%"},
      {"measurement": "inhibition of T-L activity", "setting": "[8]; [11]", "result": "> 30", "unit": "%"},
      {"measurement": "inhibition of CT-L activity", "setting": "[5]; 100 nM, 1 h", "result": "about 90%"},
      {"measurement": "CT-L activity over time (recovery or sustained inhibition)", "setting": "[5]; 100 nM", "result": "recovered"},
      {"measurement": "CT-L activity, % of control", "setting": "[5]; 100 nM, 12 h", "result": 64.5, "unit": "%"},
      {"measurement": "CT-L activity, % of control", "setting": "[5]; equipotent concentration (1 μM NPI-2104), 12 h", "result": 28.6, "unit": "%"},
      {"measurement": "CT-L activity, % of control", "setting": "[5]; [12]", "result": 10, "unit": "%"},
      {"measurement": "inhibition of CT-L activity", "setting": "[5]; [11]", "result": 70, "unit": "%"},
      {"measurement": "inhibition of C-L activity", "setting": "[9]; 1 h", "result": "≥ 95", "unit": "%"},
      {"measurement": "inhibition of C-L activity", "setting": "[9]; 12 h", "result": "> 65", "unit": "%"},
      {"measurement": "caspase-8 activation (cleavage of pro-caspase-8)", "setting": "caspase-8; 100 nM", "result": "weakly activated"},
      {"measurement": "caspase-8 activation (cleavage of pro-caspase-8)", "setting": "caspase-8; [13]", "result": "caspase-8 activation occurred"}
    ]},
    {"smiles": "Cc1ccc(S(=O)(=O)OCCC2C(=O)NC3(C(O)C4C=CCCC4)C(=O)OC23C)cc1", "note": "(stereo not drawn) [NPI-2151]", "values": [
      {"measurement": "increase of intracellular superoxide compared to diluent", "setting": "Jurkat cells [3]", "result": "over 7 fold"},
      {"measurement": "hydrogen peroxide levels compared to diluent", "setting": "Jurkat cells [4]", "result": "steadily increased"}
    ]},
    {"smiles": "C[C@@]12OC(=O)[C@]1([C@@H](O)[C@@H]1C=CCCC1)NC(=O)[C@@H]2CCCl", "note": "[marizomib, Marizomib, reference compound]", "values": [
      {"measurement": "PARP cleavage", "setting": "PARP", "result": "PARP cleavage occurred"},
      {"measurement": "change in cell size compared to control population", "setting": "Jurkat cells [6]", "result": "altered cell size"},
      {"measurement": "level of β5 protein", "setting": "[7]", "result": "Neither inhibitor decreased levels of β5 protein"},
      {"measurement": "nuclear morphology (Hoechst staining)", "setting": "Jurkat cells [10]", "result": "shrinkage and fragmentation of the DNA"},
      {"measurement": "profile of inhibition of proteasome activities", "setting": "proteasomal activities", "result": "blocking the CT-L and C-L activities potently, while T-L activity is inhibited to a lesser extent"},
      {"measurement": "inhibition of CT-L activity", "setting": "[5]; [11]", "result": "sustained"},
      {"measurement": "inhibition of C-L activity", "setting": "[9]; 12 h", "result": "sustained"},
      {"measurement": "inhibition at 0.025 µM", "setting": "[9]; Jurkat, read-out: inhibition of C-L activity", "result": 88, "unit": "%"},
      {"measurement": "caspase-8 activation (cleavage of pro-caspase-8)", "setting": "caspase-8; [13]", "result": "caspase-8 activation occurred"}
    ]},
    {"smiles": "CC[C@H](C)[C@H](NC(=O)OCc1ccccc1)C(=O)N[C@@H](CCC(=O)OC)C(=O)N[C@H](C(=O)N[C@@H](CC(=O)OC)C(=O)CF)[C@@H](C)O", "note": "[z-IETD-fmk] (Cbz-IE(OMe)TD(OMe)-CH2F)", "values": [
      {"measurement": "effect of caspase-8 inhibitor pretreatment on analog-induced DNA fragmentation", "setting": "Jurkat cells [2]; 25 μM z-IETD-fmk 30 min before 100 nM analogs", "result": "prevented"}
    ]}
  ]
}
